# In ChEMBL document CHEMBL1125199, “Comparison of azabicyclic esters and oxadiazoles as ligands for the muscarinic receptor” (J Med Chem, 1991):
# Assays:
# [1] = biological target: Muscarinic acetylcholine receptor; experiment: The compound was tested in vitro for central muscarinic acetylcholine receptor affinity to displace [3H]oxotremorine-M from rat cerebral cortex; Value ranges from 100-150; type: tissue-based
# [2] = biological target: Muscarinic acetylcholine receptor; experiment: The compound was tested in vitro for central muscarinic acetylcholine receptor affinity to displace [3H]quinuclidinyl benzilate from rat cerebral cortex; Value ranges from 3900-5800; type: tissue-based
# [3] = biological target: T1, Muscarinic acetylcholine receptor (Rattus norvegicus) (UniProt P08482+P08483+P08485+P08911+P10980); experiment: Relative binding of QNB and OXO-M to muscarininc receptors (ratio of IC50); type: protein assay
# Summary of the method: (§1)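 Ratio of IC50 for [3H]QNB displacement to IC50 for [3H]OXO-M displacement in rat cerebral cortex membranes. [3H]QNB at 0.27 nM; [3H]OXO-M at 2 nM with 2 mM MgCl2. Both incubated at 37 °C for 30 min in 50 mM Tris pH 7.7.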
# [4] = biological target: Muscarinic acetylcholine receptor; experiment: The compound was tested in vitro for central Muscarinic acetylcholine receptor affinity to displace [3H]oxotremorine-M from rat cerebral cortex; Value ranges from 12-18; type: tissue-based
# Mus musculus [5] = experiment: Dose administered perorally which causes a fall of 3 degrees C in mean rectal temperature in group of 5 mice; type: functional
# Summary of the method: (§2)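 Male CDI mice, 25–32 g, housed singly; rectal temperature read by thermocouple probe at 2.5 cm depth, three baseline readings at 20–30 min intervals, then every 15 min after dosing. ED3 read graphically as the dose giving a 3 °C fall in mean rectal temperature, groups of five; 95% confidence intervals given.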
# [6] = It is the ratio of IC50(QNB) to that of IC50(OXO-M); summary of the method: as §1
# Mus musculus [7] = experiment: Dose administered subcutaneously which causes a fall of 3 degrees C in mean rectal temperature in group of 5 mice.; type: functional; summary of the method: as §2
# [8] = biological target: Muscarinic acetylcholine receptor; experiment: The compound was tested in vitro for central Muscarinic acetylcholine receptor affinity to displace [3H]quinuclidinyl benzilate from rat cerebral cortex; Value ranges from […]; type: tissue-based
# [9] = biological target: Muscarinic acetylcholine receptor; experiment: The compound was tested in vitro for central muscarinic acetylcholine receptor affinity to displace [3H]quinuclidinyl benzilate from rat cerebral cortex; Value ranges from 6200-6700; type: tissue-based
# [10] = biological target: Muscarinic acetylcholine receptor; experiment: The compound was tested in vitro for central muscarinic acetylcholine receptor affinity to displace [3H]oxotremorine-M from rat cerebral cortex; Value ranges from 14-27; type: tissue-based
# Mus musculus [11] = experiment: Dose administered subcutaneously which causes a fall of 3 degrees C in mean rectal temperature in group of 5 mice; type: functional; summary of the method: as §2
# [12] = biological target: Muscarinic acetylcholine receptor; experiment: The compound was tested in vitro for central muscarinic acetylcholine receptor affinity to displace [3H]quinuclidinyl benzilate from rat cerebral cortex; Value ranges from 14000-38000; type: tissue-based
# [13] = biological target: Muscarinic acetylcholine receptor; experiment: The compound was tested in vitro for central muscarinic acetylcholine receptor affinity to displace [3H]oxotremorine-M from rat cerebral cortex; Value ranges from 93-190; type: tissue-based
# [14] = biological target: Muscarinic acetylcholine receptor; experiment: The compound was tested in vitro for central muscarinic acetylcholine receptor affinity to displace [3H]oxotremorine-M from rat cerebral cortex; Value ranges from 1.6-3.9; type: tissue-based
# [15] = biological target: Muscarinic acetylcholine receptor; experiment: The compound was tested in vitro for central muscarinic acetylcholine receptor affinity to displace [3H]quinuclidinyl benzilate from rat cerebral cortex; Value ranges from 930-1100; type: tissue-based
# [16] = biological target: Muscarinic acetylcholine receptor; experiment: The compound was tested in vitro for central muscarinic acetylcholine receptor affinity to displace [3H]quinuclidinyl benzilate from rat cerebral cortex; Value ranges from 23000-38000; type: tissue-based
# [17] = biological target: T1, Muscarinic acetylcholine receptor (Rattus norvegicus); experiment: It is the ratio of IC50 (QNB) to that of IC50 (OXO-M); type: protein assay; summary of the method: as §1
# [18] = biological target: Muscarinic acetylcholine receptor; experiment: The compound was tested in vitro for central muscarinic acetylcholine receptor affinity to displace [3H]oxotremorine-M from rat cerebral cortex; Value ranges from 78-200; type: tissue-based
# [19] = biological target: Muscarinic acetylcholine receptor; experiment: The compound was tested in vitro for central muscarinic acetylcholine receptor affinity to displace [3H]oxotremorine-M from rat cerebral cortex; Value ranges from 41-48; type: tissue-based
# [20] = biological target: Muscarinic acetylcholine receptor; experiment: The compound was tested in vitro for central muscarinic acetylcholine receptor affinity to displace [3H]quinuclidinyl benzilate from rat cerebral cortex; Value ranges from 2300-2600; type: tissue-based
# [21] = biological target: Muscarinic acetylcholine receptor; experiment: The compound was tested in vitro for central muscarinic acetylcholine receptor affinity to displace [3H]oxotremorine-M from rat cerebral cortex; Value ranges from 190-280; type: tissue-based
# [22] = biological target: Muscarinic acetylcholine receptor; experiment: The compound was tested in vitro for central muscarinic acetylcholine receptor affinity to displace [3H]quinuclidinyl benzilate from rat cerebral cortex; Value ranges from 44000-60000; type: tissue-based
# [23] = biological target: Muscarinic acetylcholine receptor; experiment: The compound was tested in vitro for central muscarinic acetylcholine receptor affinity to displace [3H]quinuclidinyl benzilate from rat cerebral cortex; Value ranges from 16000-36000; type: tissue-based
# [24] = biological target: Muscarinic acetylcholine receptor; experiment: The compound was tested in vitro for central muscarinic acetylcholine receptor affinity to displace [3H]oxotremorine-M from rat cerebral cortex; Value ranges from 440-600; type: tissue-based
# [25] = biological target: Muscarinic acetylcholine receptor; experiment: The compound was tested in vitro for central muscarinic acetylcholine receptor affinity to displace [3H]oxotremorine-M from rat cerebral cortex; Value ranges from 200-340; type: tissue-based
# [26] = biological target: Muscarinic acetylcholine receptor; experiment: The compound was tested in vitro for central muscarinic acetylcholine receptor affinity to displace [3H]quinuclidinyl benzilate from rat cerebral cortex; Value ranges from 2800-6300; type: tissue-based
# [27] = biological target: Muscarinic acetylcholine receptor; experiment: The compound was tested in vitro for central muscarinic acetylcholine receptor affinity to displace [3H]quinuclidinyl benzilate from rat cerebral cortex; Value ranges from 8000-17000; type: tissue-based
# [28] = biological target: Muscarinic acetylcholine receptor; experiment: The compound was tested in vitro for central muscarinic acetylcholine receptor affinity to displace [3H]oxotremorine-M from rat cerebral cortex; Value ranges from 650-1900; type: tissue-based
# [29] = biological target: Muscarinic acetylcholine receptor; experiment: The compound was tested in vitro for central muscarinic acetylcholine receptor affinity to displace [3H]oxotremorine-M from rat cerebral cortex; Value ranges from 93-280; type: tissue-based
# [30] = biological target: Muscarinic acetylcholine receptor; experiment: The compound was tested in vitro for central muscarinic acetylcholine receptor affinity to displace [3H]quinuclidinyl benzilate from rat cerebral cortex; Value ranges from 48000-100000; type: tissue-based
# [31] = biological target: Muscarinic acetylcholine receptor; experiment: The compound was tested in vitro for central muscarinic acetylcholine receptor affinity to displace [3H]oxotremorine-M from rat cerebral cortex; Value ranges from 25-31; type: tissue-based
# [32] = biological target: Muscarinic acetylcholine receptor; experiment: The compound was tested in vitro for central muscarinic acetylcholine receptor affinity to displace [3H]quinuclidinyl benzilate from rat cerebral cortex; Value ranges from 1800-3000; type: tissue-based
# [33] = biological target: Muscarinic acetylcholine receptor; experiment: The compound was tested in vitro for central muscarinic acetylcholine receptor affinity to displace [3H]oxotremorine-M from rat cerebral cortex; Value ranges from 34-52; type: tissue-based
# [34] = biological target: Muscarinic acetylcholine receptor; experiment: The compound was tested in vitro for central muscarinic acetylcholine receptor affinity to displace [3H]quinuclidinyl benzilate from rat cerebral cortex; Value ranges from 8000-11000; type: tissue-based
# [35] = biological target: Muscarinic acetylcholine receptor; experiment: The compound was tested in vitro for central muscarinic acetylcholine receptor affinity to displace [3H]oxotremorine-M from rat cerebral cortex; Value ranges from 1000-1900; type: tissue-based
# [36] = biological target: Muscarinic acetylcholine receptor; experiment: The compound was tested in vitro for central muscarinic acetylcholine receptor affinity to displace [3H]quinuclidinyl benzilate from rat cerebral cortex; Value ranges from 60000-65000; type: tissue-based
# [37] = biological target: Muscarinic acetylcholine receptor; experiment: The compound was tested in vitro for central muscarinic acetylcholine receptor affinity to displace [3H]oxotremorine-M from rat cerebral cortex; Value ranges from 73-120; type: tissue-based
# [38] = biological target: Muscarinic acetylcholine receptor; experiment: The compound was tested in vitro for central muscarinic acetylcholine receptor affinity to displace [3H]quinuclidinyl benzilate from rat cerebral cortex; Value ranges from 15000-45000; type: tissue-based
# [39] = biological target: Muscarinic acetylcholine receptor; experiment: The compound was tested in vitro for central muscarinic acetylcholine receptor affinity to displace [3H]quinuclidinyl benzilate from rat cerebral cortex; Value ranges from 15000-25000; type: tissue-based
# [40] = biological target: Muscarinic acetylcholine receptor; experiment: The compound was tested in vitro for central muscarinic acetylcholine receptor affinity to displace [3H]oxotremorine-M from rat cerebral cortex; Value ranges from 950-1000; type: tissue-based
# [41] = biological target: Muscarinic acetylcholine receptor; experiment: The compound was tested in vitro for central muscarinic acetylcholine receptor affinity to displace [3H]quinuclidinyl benzilate from rat cerebral cortex; Value ranges from 1300-2300; type: tissue-based
# [42] = biological target: Muscarinic acetylcholine receptor; experiment: The compound was tested for muscarinic acetylcholine receptor affinity to displace [3H]oxotremorine-M from rat cerebral cortex; Value ranges from 250-280; type: tissue-based
# [43] = biological target: Muscarinic acetylcholine receptor; experiment: The compound was tested in vitro for central muscarinic acetylcholine receptor affinity to displace [3H]oxotremorine-M from rat cerebral cortex; Value ranges from 36-85; type: tissue-based
# [44] = biological target: Muscarinic acetylcholine receptor; experiment: The compound was tested in vitro for central muscarinic acetylcholine receptor affinity to displace [3H]quinuclidinyl benzilate from rat cerebral cortex; Value ranges from 29000-33000; type: tissue-based
# [45] = biological target: Muscarinic acetylcholine receptor; experiment: The compound was tested in vitro for central muscarinic acetylcholine receptor affinity to displace [3H]oxotremorine-M from rat cerebral cortex; Value ranges from 6-29; type: tissue-based
# [46] = biological target: Muscarinic acetylcholine receptor; experiment: The compound was tested in vitro for central muscarinic acetylcholine receptor affinity to displace [3H]quinuclidinyl benzilate from rat cerebral cortex; Value ranges from 1700-2000; type: tissue-based
# [47] = biological target: Muscarinic acetylcholine receptor; experiment: The compound was tested in vitro for central muscarinic acetylcholine receptor affinity to displace [3H]quinuclidinyl benzilate from rat cerebral cortex; Value ranges from 11000-14000; type: tissue-based
# [48] = biological target: Muscarinic acetylcholine receptor; experiment: The compound was tested in vitro for central muscarinic acetylcholine receptor affinity to displace [3H]oxotremorine-M from rat cerebral cortex; Value ranges from 75-80; type: tissue-based
smiles,measurement,setting,value
COC(=O)[C@@H]1C[C@H]2CCCN(C2)C1,IC50,[1],130 nM
same,IC50,[2],4800 nM
same,Ratio,[3],37
Cc1noc(C23CCCN(CC2)C3)n1 (stereo unspecified),IC50,[4],15 nM
same,ED3,Mus musculus [5],0.018 mg/kg
same,Ratio,[6],230
same,ED3,Mus musculus [7],0.0029 mg/kg
same,IC50,[8],3500 nM
COC(=O)C12CCCN(CC1)C2 (stereo unspecified),IC50,[9],6400 nM
same,ED3,Mus musculus [5],>0.3 mg/kg
same,Ratio,[3],340
same,IC50,[10],19 nM
same,ED3,Mus musculus [11],0.078 mg/kg
Cc1noc(C23CCN(CC2)C3)n1,IC50,[12],23000 nM
same,IC50,[13],130 nM
same,Ratio,[3],170
Cc1noc([C@@H]2CN3CC[C@@H]2C3)n1,ED3,Mus musculus [5],0.0011 mg/kg
same,IC50,[14],2.8 nM
same,Ratio,[3],360
same,IC50,[15],1000 nM
same,ED3,Mus musculus [11],0.0005 mg/kg
Cc1nnc([C@@H]2CN3CC[C@@H]2C3)o1,IC50,[16],29000 nM
same,Ratio,[17],240
same,IC50,[18],120 nM
Cc1noc([C@@H]2CN3CCC[C@@H]2C3)n1,IC50,[19],44 nM
same,Ratio,[3],55
same,IC50,[20],2400 nM
COC(=O)[C@@H]1CN2CC[C@@H]1C2,ED3,Mus musculus [5],>10 mg/kg
same,Ratio,[3],220
same,IC50,[21],230 nM
same,IC50,[22],51000 nM
same,ED3,Mus musculus [11],0.41 mg/kg
COC(=O)C1CN2CCC1CC2 (stereo unspecified),IC50,[23],25000 nM
same,IC50,[24],520 nM
same,Ratio,[3],49
Cc1nc(C23CCCN(CC2)C3)no1 (stereo unspecified),IC50,[25],260 nM
same,Ratio,[17],16
same,IC50,[26],4200 nM
Cc1nc(C2CN3CCC2CC3)no1 (stereo unspecified),IC50,[27],12000 nM
same,IC50,[28],1100 nM
same,Ratio,[17],10
Cc1nnc(C23CCN(CC2)C3)o1,Ratio,[17],380
same,IC50,[29],180 nM
same,IC50,[30],70000 nM
Cc1noc([C@@H]2C[C@H]3CCN(C3)C2)n1,IC50,[31],28 nM
same,IC50,[32],2400 nM
same,Ratio,[3],84
Cc1nnc(C23CCCN(CC2)C3)o1 (stereo unspecified),Ratio,[17],220
same,IC50,[33],42 nM
same,IC50,[34],9400 nM
COC(=O)[C@@H]1C[N@@]2CCC[C@@H]1C2,Ratio,[17],46
same,IC50,[35],1400 nM
same,IC50,[36],62000 nM
Cc1nc([C@@H]2CN3CC[C@@H]2C3)no1,IC50,[37],92 nM
same,Ratio,[3],290
same,IC50,[38],27000 nM
Cc1nnc(C2CN3CCC2CC3)o1 (stereo unspecified),Ratio,[17],20
same,IC50,[39],19000 nM
same,IC50,[40],980 nM
Cc1noc([C@@H]2C[C@H]3CCCN(C3)C2)n1,IC50,[41],1730 nM
same,IC50,[42],260 nM
same,Ratio,[3],7
COC(=O)C12CCN(CC1)C2,Ratio,[17],650
same,IC50,[43],48 nM
same,IC50,[44],31000 nM
Cc1noc(C2CN3CCC2CC3)n1 (stereo unspecified),IC50,[45],14 nM
same,IC50,[46],1800 nM
same,Ratio,[3],130
COC(=O)[C@@H]1C[C@H]2CCN(C2)C1,IC50,[47],12000 nM
same,IC50,[48],77 nM
same,Ratio,[3],160
